Assay results taken from ChEMBL document CHEMBL4257478, “Design, synthesis and evaluation of (R)-3-(7-(methyl(7H-pyrrolo[2,3-d]pyrimidin-4-yl)amino)-5-azaspiro[2.4]heptan-5-yl)-3-oxopropanenitrile as a JAK1-selective inhibitor” (Medchemcomm, 2018).
Active and inactive are the calls of the source. The rule behind the calls is not given here.

Key:
[1] = Cmax in Sprague-Dawley rat at 10 mg/kg, po after 0.25 to 24 hrs by LC-MS/MS method; type: ADME, organism-based; design: dose 10 mg/kg, route oral; conditions: in vivo
Outline: (§1)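 Male Sprague Dawley rats, 7-8 weeks old, n=4 per group. IV dose 5 mg/kg free base in 10% ethanol/90% PEG400; oral dose 10 mg/kg as corn oil suspension after 16 h fast. Blood taken 0.08-24 h (IV) or 0.25-24 h (PO). Plasma diluted in acetonitrile with internal standard, analysed by LC-MS/MS, parameters by non-compartmental analysis.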

[2] = Tmax in Sprague-Dawley rat at 10 mg/kg, po after 0.25 to 24 hrs by LC-MS/MS method; type: ADME, organism-based; conditions: in vivo
Outline: (§2)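 Male Sprague Dawley rats, 7–8 weeks old, n=4, fasted 16 h. Free base given at 10 mg/kg po as a corn oil suspension (5 mL/kg); a 5 mg/kg iv arm used 10% ethanol/90% PEG400. Plasma sampled 0.25–24 h, acetonitrile-precipitated with internal standard, and measured by LC-MS/MS. Parameters derived by non-compartmental analysis.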

[3] = Half life in Sprague-Dawley rat at 10 mg/kg, po after 0.25 to 24 hrs by LC-MS/MS method; type: ADME, organism-based; conditions: in vivo; outline: as §1
Rattus norvegicus [4] = assay: AUC (0 to infinity) in Sprague-Dawley rat at 10 mg/kg, po after 0.25 to 24 hrs by LC-MS/MS method; type: ADME, organism-based; design: dose 10 mg/kg, route oral, time infinity; conditions: in vivo; outline: as §1
Rattus norvegicus [5] = assay: AUC (0 to t) in Sprague-Dawley rat at 10 mg/kg, po after 0.25 to 24 hrs by LC-MS/MS method; type: ADME, organism-based; design: time lower 0.25 hr, dose 10 mg/kg, time upper 24 hr, route oral; conditions: in vivo; outline: as §1
[6] = MRT in Sprague-Dawley rat at 10 mg/kg, po after 0.25 to 24 hrs by LC-MS/MS method; type: ADME, organism-based; conditions: in vivo; outline: as §1
[7] = Oral bioavailability in Sprague-Dawley rat at 10 mg/kg after 0.25 to 24 hrs by LC-MS/MS method; type: ADME, organism-based; conditions: in vivo; outline: as §2
[8] = Half life in Sprague-Dawley rat at 5 mg/kg, iv after 0.08 to 24 hrs by LC-MS/MS method; type: ADME, organism-based; conditions: in vivo; outline: as §1
Rattus norvegicus [9] = assay: AUC (0 to infinity) in Sprague-Dawley rat at 5 mg/kg, iv after 0.08 to 24 hrs by LC-MS/MS method; type: ADME, organism-based; design: dose 5 mg/kg, time infinity, route intravenous; conditions: in vivo; outline: as §1
Rattus norvegicus [10] = assay: AUC (0 to t) in Sprague-Dawley rat at 5 mg/kg, iv after 0.08 to 24 hrs by LC-MS/MS method; type: ADME, organism-based; design: time upper 24 hr, time lower 0.08 hr, dose 5 mg/kg, route intravenous; conditions: in vivo; outline: as §1
[11] = MRT in Sprague-Dawley rat at 5 mg/kg, iv after 0.08 to 24 hrs by LC-MS/MS method; type: ADME, organism-based; conditions: in vivo; outline: as §1
[12] = molecular target: T1, Tyrosine-protein kinase JAK1 (Homo sapiens, UniProt P23458); assay: Inhibition of human JAK1 at 1 uM using GEEPLYWSFPAKKK as substrate after 40 mins in presence of [gamma-33P-ATP] by scintillation counting method relative to control
T1 sequence (P23458 whole entry): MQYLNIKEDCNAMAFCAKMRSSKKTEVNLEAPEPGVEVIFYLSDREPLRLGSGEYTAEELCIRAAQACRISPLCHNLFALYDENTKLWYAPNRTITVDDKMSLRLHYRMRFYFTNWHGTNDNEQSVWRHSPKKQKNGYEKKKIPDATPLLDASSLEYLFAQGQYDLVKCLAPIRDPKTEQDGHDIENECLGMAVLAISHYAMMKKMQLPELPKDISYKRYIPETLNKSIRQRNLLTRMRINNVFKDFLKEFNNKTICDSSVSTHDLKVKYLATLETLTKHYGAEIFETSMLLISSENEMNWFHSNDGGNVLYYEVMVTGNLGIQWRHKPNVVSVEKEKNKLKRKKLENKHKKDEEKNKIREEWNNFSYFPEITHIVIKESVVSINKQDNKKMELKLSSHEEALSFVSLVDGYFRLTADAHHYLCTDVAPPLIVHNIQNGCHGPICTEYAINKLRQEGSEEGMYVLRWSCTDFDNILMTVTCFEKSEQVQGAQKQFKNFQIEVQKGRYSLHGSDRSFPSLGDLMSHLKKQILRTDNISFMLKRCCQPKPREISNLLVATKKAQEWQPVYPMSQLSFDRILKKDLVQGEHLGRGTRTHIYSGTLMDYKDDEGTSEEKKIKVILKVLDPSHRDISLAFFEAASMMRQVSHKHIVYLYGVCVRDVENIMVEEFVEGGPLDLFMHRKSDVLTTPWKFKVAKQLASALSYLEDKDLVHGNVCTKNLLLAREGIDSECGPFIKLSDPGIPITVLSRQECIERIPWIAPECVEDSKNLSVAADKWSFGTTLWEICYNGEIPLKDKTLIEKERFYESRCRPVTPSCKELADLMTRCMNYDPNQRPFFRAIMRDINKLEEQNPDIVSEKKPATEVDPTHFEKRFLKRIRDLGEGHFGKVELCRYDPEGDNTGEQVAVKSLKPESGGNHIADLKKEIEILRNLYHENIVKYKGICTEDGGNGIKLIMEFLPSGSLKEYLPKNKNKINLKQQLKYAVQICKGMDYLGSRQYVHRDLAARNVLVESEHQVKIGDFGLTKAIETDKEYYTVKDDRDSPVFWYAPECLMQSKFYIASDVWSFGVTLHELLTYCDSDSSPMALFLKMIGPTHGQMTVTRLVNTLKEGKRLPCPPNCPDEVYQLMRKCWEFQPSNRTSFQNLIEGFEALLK

[13] = molecular target: Tyrosine-protein kinase JAK2 (Homo sapiens, UniProt O60674); assay: Inhibition of human JAK2 at 1 uM using KTFCGTPEYLAPEVRREPRILSEEEQEMFRDFDYIADWC as substrate after 40 mins in presence of [gamma-33P-ATP] by scintillation counting method relative to control
Tyrosine-protein kinase JAK2, sequence (O60674 whole entry): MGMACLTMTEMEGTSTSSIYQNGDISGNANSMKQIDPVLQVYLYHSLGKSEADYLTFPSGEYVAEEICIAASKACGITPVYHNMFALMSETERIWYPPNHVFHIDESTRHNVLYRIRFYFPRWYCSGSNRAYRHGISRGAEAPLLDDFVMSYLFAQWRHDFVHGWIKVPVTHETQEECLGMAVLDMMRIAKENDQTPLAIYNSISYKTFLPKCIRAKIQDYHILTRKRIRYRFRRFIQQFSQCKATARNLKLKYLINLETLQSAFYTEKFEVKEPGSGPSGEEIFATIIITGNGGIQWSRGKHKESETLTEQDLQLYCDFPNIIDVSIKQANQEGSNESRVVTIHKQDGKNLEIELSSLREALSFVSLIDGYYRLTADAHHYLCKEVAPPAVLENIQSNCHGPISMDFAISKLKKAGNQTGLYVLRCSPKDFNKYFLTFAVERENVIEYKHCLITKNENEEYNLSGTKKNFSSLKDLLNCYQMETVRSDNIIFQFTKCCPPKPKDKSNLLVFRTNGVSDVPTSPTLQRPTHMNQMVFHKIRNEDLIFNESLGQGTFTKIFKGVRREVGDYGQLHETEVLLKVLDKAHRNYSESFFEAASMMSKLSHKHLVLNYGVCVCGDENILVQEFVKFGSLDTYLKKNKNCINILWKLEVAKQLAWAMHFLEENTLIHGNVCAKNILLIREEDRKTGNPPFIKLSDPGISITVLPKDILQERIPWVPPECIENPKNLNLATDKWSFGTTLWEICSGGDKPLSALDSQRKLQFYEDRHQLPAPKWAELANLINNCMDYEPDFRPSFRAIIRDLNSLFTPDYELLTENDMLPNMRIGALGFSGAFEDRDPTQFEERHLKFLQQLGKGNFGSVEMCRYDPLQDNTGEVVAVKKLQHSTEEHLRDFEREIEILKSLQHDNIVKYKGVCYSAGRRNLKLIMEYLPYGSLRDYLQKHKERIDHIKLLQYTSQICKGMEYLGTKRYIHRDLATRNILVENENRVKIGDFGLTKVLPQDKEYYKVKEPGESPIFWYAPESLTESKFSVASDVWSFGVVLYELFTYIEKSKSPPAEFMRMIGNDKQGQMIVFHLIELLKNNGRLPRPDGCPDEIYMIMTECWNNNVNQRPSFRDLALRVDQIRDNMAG

Homo sapiens = organism: Homo sapiens; assay: Selectivity index, ratio of IC50 for human JAK2 to IC50 for human JAK1
Outline: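 Kinase activity assays run as a commercial service at Km ATP; IC50 values fitted from concentration-response data; ratio of JAK2 to JAK1 IC50.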

Mus musculus [14] = assay: Antiarthritic activity in collagen-induced DBA1/J mouse arthritis model assessed as decrease in clinical arthritis score administered as po qd measured twice weekly for 18 days; type: functional, organism-based
Outline: (§3)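 Male DBA1/J mice, 6 weeks old, immunized s.c. at the tail base with type II collagen (2 mg/mL) in complete Freund's adjuvant (1:1, 0.1 mL), then boosted at day 21 with collagen in incomplete Freund's adjuvant. Clinical scores taken twice weekly for 18 days; serum IL-6 and TNF-α measured after autopsy; right hind ankle assessed by histopathology and by micro-CT for bone surface/volume.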

Mus musculus [15] = assay: Antiarthritic activity in collagen-induced DBA1/J mouse arthritis model assessed as decrease in ratio of bone surface to bone volume of right hind ankle joint administered as po qd measured on day 19 by micro-CT analysis; type: functional, organism-based; outline: as §3
Mus musculus [16] = assay: Antiarthritic activity in collagen-induced DBA1/J mouse arthritis model assessed as decrease in right hind ankle joint thickness administered as po qd measured on day 19 by hematoxylin-eosin staining-based assay; type: functional, organism-based; outline: as §3
Mus musculus [17] = assay: Antiarthritic activity in collagen-induced DBA1/J mouse arthritis model assessed as decrease in articular surface cartilage thickness in right hind ankle joints administered as po qd measured on day 19 by hematoxylin-eosin staining-based assay; type: functional, organism-based; outline: as §3
Mus musculus [18] = assay: Antiarthritic activity in collagen-induced DBA1/J mouse arthritis model assessed as decrease in infiltration of inflammatory cells in right hind ankle joints administered as po qd measured on day 19 by hematoxylin-eosin staining-based assay; type: functional, organism-based; outline: as §3
Mus musculus [19] = assay: Antiarthritic activity in collagen-induced DBA1/J mouse arthritis model assessed as decrease in serum IL-6 levels administered as po qd measured on day 19 by ELISA; type: functional, organism-based; outline: as §3
Rattus norvegicus [20] = assay: Antiarthritic activity in adjuvant-induced SPF LEW/SsNSlc rat arthritis model assessed as decrease in clinical arthritis score at 5 to 20 mg/kg, po qd measured on day 14; type: functional, organism-based
Outline: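 Lewis rats were 10 weeks old after 2 weeks acclimation. Immunized s.c. at the tail base with 0.1 mL complete Freund's adjuvant containing 10 mg/mL heat-killed mycobacterium. From day 12 post-immunization (day 1), n=10 per group, oral dosing once daily for 14 days, vehicle corn oil. Clinical score and hind paw measured twice weekly.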

[21] = molecular target: T1, Tyrosine-protein kinase JAK1; conditions: 10 uM
[22] = molecular target: T2, Tyrosine-protein kinase JAK3 (Homo sapiens) (UniProt P52333); conditions: 10 uM
T2 sequence (whole entry): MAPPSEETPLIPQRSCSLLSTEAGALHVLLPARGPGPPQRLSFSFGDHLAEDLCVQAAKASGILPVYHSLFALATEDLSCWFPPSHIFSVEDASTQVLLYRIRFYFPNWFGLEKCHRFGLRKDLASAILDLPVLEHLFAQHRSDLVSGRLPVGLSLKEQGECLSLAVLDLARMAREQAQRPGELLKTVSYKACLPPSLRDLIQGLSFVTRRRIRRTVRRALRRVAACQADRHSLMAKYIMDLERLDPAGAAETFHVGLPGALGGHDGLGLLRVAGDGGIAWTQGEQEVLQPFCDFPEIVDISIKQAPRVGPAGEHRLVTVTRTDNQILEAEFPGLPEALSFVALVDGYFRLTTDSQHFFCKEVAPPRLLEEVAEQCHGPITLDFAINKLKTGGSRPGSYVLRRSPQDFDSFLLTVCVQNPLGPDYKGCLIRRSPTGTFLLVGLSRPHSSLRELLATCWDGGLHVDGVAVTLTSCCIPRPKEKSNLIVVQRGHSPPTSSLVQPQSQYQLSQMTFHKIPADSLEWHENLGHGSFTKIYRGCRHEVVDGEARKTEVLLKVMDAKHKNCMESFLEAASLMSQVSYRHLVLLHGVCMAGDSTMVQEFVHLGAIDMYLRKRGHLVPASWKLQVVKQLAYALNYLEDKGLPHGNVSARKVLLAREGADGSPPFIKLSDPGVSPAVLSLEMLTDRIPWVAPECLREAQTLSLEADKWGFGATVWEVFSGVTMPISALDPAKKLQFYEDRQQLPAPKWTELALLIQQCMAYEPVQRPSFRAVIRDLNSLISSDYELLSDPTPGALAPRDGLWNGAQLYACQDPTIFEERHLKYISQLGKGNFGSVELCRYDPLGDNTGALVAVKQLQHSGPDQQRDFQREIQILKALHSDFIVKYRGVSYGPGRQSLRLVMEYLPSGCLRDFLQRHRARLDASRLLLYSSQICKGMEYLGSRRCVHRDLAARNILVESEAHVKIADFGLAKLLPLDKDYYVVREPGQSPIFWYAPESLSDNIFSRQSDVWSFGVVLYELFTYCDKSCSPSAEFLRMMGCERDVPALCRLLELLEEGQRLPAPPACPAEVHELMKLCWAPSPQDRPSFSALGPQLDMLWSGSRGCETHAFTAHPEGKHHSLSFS

[23] = molecular target: Non-receptor tyrosine-protein kinase TYK2 (Homo sapiens) (UniProt P29597); conditions: 10 uM
Non-receptor tyrosine-protein kinase TYK2 (Homo sapiens), sequence (P29597 whole entry): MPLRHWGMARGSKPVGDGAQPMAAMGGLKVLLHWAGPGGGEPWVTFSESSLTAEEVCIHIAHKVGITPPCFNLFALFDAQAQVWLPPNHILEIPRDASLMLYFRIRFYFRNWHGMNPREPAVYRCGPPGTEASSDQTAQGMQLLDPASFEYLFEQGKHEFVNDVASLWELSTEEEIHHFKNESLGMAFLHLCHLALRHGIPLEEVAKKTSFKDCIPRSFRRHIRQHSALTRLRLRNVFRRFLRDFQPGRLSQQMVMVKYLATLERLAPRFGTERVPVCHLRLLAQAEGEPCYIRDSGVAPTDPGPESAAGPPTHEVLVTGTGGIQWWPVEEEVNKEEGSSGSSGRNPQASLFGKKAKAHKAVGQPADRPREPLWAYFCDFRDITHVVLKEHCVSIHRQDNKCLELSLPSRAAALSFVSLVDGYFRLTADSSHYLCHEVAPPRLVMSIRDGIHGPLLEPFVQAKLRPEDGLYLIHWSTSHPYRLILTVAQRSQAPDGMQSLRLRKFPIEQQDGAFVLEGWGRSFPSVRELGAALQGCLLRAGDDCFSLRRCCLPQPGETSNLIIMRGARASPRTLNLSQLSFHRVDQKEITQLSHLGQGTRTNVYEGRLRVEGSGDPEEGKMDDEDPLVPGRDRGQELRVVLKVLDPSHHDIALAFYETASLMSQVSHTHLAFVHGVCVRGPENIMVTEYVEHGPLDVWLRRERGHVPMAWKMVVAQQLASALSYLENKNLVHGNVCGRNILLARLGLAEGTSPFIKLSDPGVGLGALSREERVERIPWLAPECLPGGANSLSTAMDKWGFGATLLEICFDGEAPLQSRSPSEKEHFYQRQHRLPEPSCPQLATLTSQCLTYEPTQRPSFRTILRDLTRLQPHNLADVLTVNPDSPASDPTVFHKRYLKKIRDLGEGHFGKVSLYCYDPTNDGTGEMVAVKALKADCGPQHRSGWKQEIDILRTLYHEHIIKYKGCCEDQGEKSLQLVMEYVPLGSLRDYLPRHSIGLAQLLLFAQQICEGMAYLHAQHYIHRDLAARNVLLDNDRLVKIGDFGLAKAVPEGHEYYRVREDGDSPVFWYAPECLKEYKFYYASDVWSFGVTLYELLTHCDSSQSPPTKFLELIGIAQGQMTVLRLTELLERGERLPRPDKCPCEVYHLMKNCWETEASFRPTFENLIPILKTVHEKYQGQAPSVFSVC

Mus musculus [24] = assay: Antiarthritic activity in collagen-induced DBA1/J mouse arthritis model assessed as decrease in paw volume administered as po qd measured on day 1 and 15 by plethysmometer

`CN(c1ncnc2[nH]ccc12)[C@H]1CN(C(=O)CC#N)CC12CC2.O=C(O)C(O)C(O)C(=O)O` gave a Cmax [1] of 1 µg/mL, a Tmax [2] of 0.4 h and a half-life [3] of 1 h. It also gave an AUC (Rattus norvegicus [4]) of 1.9 µg·h/mL, an AUCt (Rattus norvegicus [5]) of 1.9 µg·h/mL and an MRT [6] of 1.5 h. For the same molecule, the bioavailability [7] was 68%, the half-life [8] was 1 h and the AUC (Rattus norvegicus [9]) was 1.4 µg·h/mL. It also gave an AUCt (Rattus norvegicus [10]) of 1.4 µg·h/mL and an MRT [11] of 0.9 h.
`N#CCC(=O)NC1CN(c2ncnc3[nH]ccc23)CC12CC2` (stereo not given) showed an inhibition [12] of 6% and an inhibition at 1 µM [13] of 10%.
For `CN(c1ncnc2[nH]ccc12)[C@H]1CN(C(=O)CC#N)CC12CC2`, the Ratio IC50 (Homo sapiens) was 48, the Activity (Mus musculus [14]) was “Dose-dependent effect” and the Activity (Mus musculus [15]) was “Dose-dependent effect”. The Activity (Mus musculus [16]) was “Dose-dependent effect”, the Activity (Mus musculus [17]) was “Dose-dependent effect” and the Activity (Mus musculus [18]) was “Dose-dependent effect”. For the same molecule, the Activity (Mus musculus [19]) was “Dose-dependent effect”, the Activity (Rattus norvegicus [20]) was “Active” and the inhibition [21] was 90%. For the same molecule, the inhibition [22] was 90%, the inhibition [23] was 90% and the Activity (Mus musculus [24]) was “Dose-dependent effect”.
